Laboratory results from ChEMBL document CHEMBL1154674, “Synthesis and evaluation of three 18F-labeled aminophenylbenzothiazoles as amyloid imaging agents” (J Med Chem, 2009).

Columns and labels:
Format in all cases: ADME, organism-based, Macaca mulatta
[1] = Drug level in normal rhesus monkey frontal cortex assessed as standard uptake value at 96.3 MBq, iv after 6 mins by microPET; details: in vivo, 0.1 h
[2] = Drug level in normal rhesus monkey thalamus assessed as standard uptake value at 96.3 MBq, iv after 2.5 mins by microPET; details: in vivo
[3] = Drug level in normal rhesus monkey pons assessed as standard uptake value at 96.3 MBq, iv after 12 mins by microPET; details: in vivo, 0.2 h
[4] = Drug level in normal rhesus monkey white matter assessed as standard uptake value at 96.3 MBq, iv after 37.5 mins by microPET; details: in vivo, 0.625 h
[5] = Drug level in normal rhesus monkey white matter assessed as standard uptake value at 96.3 MBq, iv after 75 mins by microPET; details: in vivo, 1.25 h
[6] = Drug level in normal rhesus monkey thalamus assessed as standard uptake value at 96.3 MBq, iv after 52.5 mins by microPET; details: in vivo, 0.875 h
[7] = Drug level in normal rhesus monkey frontal cortex assessed as standard uptake value at 96.3 MBq, iv after 4.5 mins by microPET; details: in vivo, 0.075 h
[8] = Drug level in normal rhesus monkey thalamus assessed as standard uptake value at 96.3 MBq, iv after 4.5 mins by microPET; details: in vivo, 0.075 h
[9] = Drug level in normal rhesus monkey thalamus assessed as standard uptake value at 96.3 MBq, iv after 37.5 mins by microPET; details: in vivo, 0.625 h
[10] = Drug level in normal rhesus monkey parietal cortex assessed as standard uptake value at 96.3 MBq, iv after 175 mins by microPET; details: in vivo
[11] = Drug level in normal rhesus monkey thalamus assessed as standard uptake value at 81.2 MBq, iv after 12 mins by microPET; details: in vivo, 0.2 h
[12] = Drug level in normal rhesus monkey thalamus assessed as standard uptake value at 81.2 MBq, iv after 57.5 mins by microPET; details: in vivo
[13] = Drug level in normal rhesus monkey parietal cortex assessed as standard uptake value at 81.2 MBq, iv after 2.5 mins by microPET; details: in vivo
[14] = Drug level in normal rhesus monkey frontal cortex assessed as standard uptake value at 81.2 MBq, iv after 42.5 mins by microPET; details: in vivo
[15] = Drug level in normal rhesus monkey white matter assessed as standard uptake value at 81.2 MBq, iv after 10 mins by microPET; details: in vivo
[16] = Drug level in normal rhesus monkey cerebellum assessed as standard uptake value at 81.2 MBq, iv after 17.5 mins by microPET; details: in vivo
Summary of the method: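 One normal rhesus monkey, each tracer given iv via the vena saphena (81.2, 96.3 or 109.4 MBq), with 1 day between tracer injections. Dynamic brain μPET over 180 min used frames of 5 × 60 s, 5 × 120 s, 9 × 300 s and 12 × 600 s. Images were reconstructed by filtered back projection with a RAMP filter. Regional time-activity curves were expressed as SUV.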

[17] = Drug level in normal rhesus monkey white matter assessed as standard uptake value at 81.2 MBq, iv after 85 mins by microPET; details: in vivo
[18] = Drug level in normal rhesus monkey white matter assessed as standard uptake value at 152.9 MBq, iv after 8 mins by microPET; details: in vivo
[19] = Drug level in normal rhesus monkey white matter assessed as standard uptake value at 152.9 MBq, iv after 27.5 mins by microPET; details: in vivo
[20] = Drug level in normal rhesus monkey pons assessed as standard uptake value at 152.9 MBq, iv after 3.5 mins by microPET; details: in vivo
[21] = Drug level in normal rhesus monkey parietal cortex assessed as standard uptake value at 152.9 MBq, iv after 22.5 mins by microPET; details: in vivo, 0.375 h
[22] = Drug level in normal rhesus monkey thalamus assessed as standard uptake value at 152.9 MBq, iv after 37.5 mins by microPET; details: in vivo, 0.625 h
[23] = Drug level in normal rhesus monkey frontal cortex assessed as standard uptake value at 152.9 MBq, iv after 4.5 mins by microPET; details: in vivo, 0.075 h
Summary of the method: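 Single normal rhesus monkey; tracer given iv via the vena saphena, 1 day apart from the other tracer injections. Dynamic μPET ran 90 min (5×60 s, 5×120 s, 9×300 s, 3×600 s). Images were reconstructed by filtered back projection with a RAMP filter. Regional time-activity curves were expressed as SUV.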

[24] = Drug level in normal rhesus monkey white matter assessed as standard uptake value at 152.9 MBq, iv after 22.5 mins by microPET; details: in vivo, 0.375 h
[25] = Drug level in normal rhesus monkey thalamus assessed as standard uptake value at 152.9 MBq, iv after 2.5 mins by microPET; details: in vivo
[26] = Drug level in normal rhesus monkey thalamus assessed as standard uptake value at 152.9 MBq, iv after 75 mins by microPET; details: in vivo, 1.25 h
[27] = Drug level in normal rhesus monkey pons assessed as standard uptake value at 152.9 MBq, iv after 1.5 mins by microPET; details: in vivo, 0.025 h
[28] = Drug level in normal rhesus monkey parietal cortex assessed as standard uptake value at 152.9 MBq, iv after 6 mins by microPET; details: in vivo, 0.1 h
[29] = Drug level in normal rhesus monkey parietal cortex assessed as standard uptake value at 152.9 MBq, iv after 12 mins by microPET; details: in vivo, 0.2 h
[30] = Drug level in normal rhesus monkey parietal cortex assessed as standard uptake value at 109.4 MBq, iv after 123 mins by microPET; details: in vivo, 2.05 h
[31] = Drug level in normal rhesus monkey pons assessed as standard uptake value at 109.4 MBq, iv after 75 mins by microPET; details: in vivo, 1.25 h
[32] = Drug level in normal rhesus monkey white matter assessed as standard uptake value at 109.4 MBq, iv after 22.5 mins by microPET; details: in vivo, 0.375 h
[33] = Drug level in normal rhesus monkey parietal cortex assessed as standard uptake value at 109.4 MBq, iv after 117 mins by microPET; details: in vivo, 1.95 h
[34] = Drug level in normal rhesus monkey thalamus assessed as standard uptake value at 109.4 MBq, iv after 81 mins by microPET; details: in vivo, 1.35 h
[35] = Drug level in normal rhesus monkey frontal cortex assessed as standard uptake value at 109.4 MBq, iv after 9.5 mins by microPET; details: in vivo
[36] = Drug level in normal rhesus monkey thalamus assessed as standard uptake value at 109.4 MBq, iv after 0.375 mins by microPET; details: in vivo, 22 s
[37] = Drug level in normal rhesus monkey parietal cortex assessed as standard uptake value at 109.4 MBq, iv after 6.5 mins by microPET; details: in vivo
[38] = Drug level in normal rhesus monkey parietal cortex assessed as standard uptake value at 109.4 MBq, iv after 111 mins by microPET; details: in vivo
[39] = Drug level in normal rhesus monkey pons assessed as standard uptake value at 109.4 MBq, iv after 47.5 mins by microPET; details: in vivo
[40] = Drug level in normal rhesus monkey parietal cortex assessed as standard uptake value at 109.4 MBq, iv after 52.5 mins by microPET; details: in vivo, 0.875 h

**Q.** What does the source list for `CN(C)c1ccc2nc(-c3ccc([18F])cc3)sc2c1`?
**A.** SUV [1]: 1.97; SUV [2]: 1.52; SUV [3]: 1.55; SUV [4]: 1.46; SUV [5]: 1.5; SUV [6]: 2.26; SUV [7]: 1.64; SUV [8]: 1.93; SUV [9]: 2.33; SUV [10]: 1.17

**Q.** Which SUV [11] does the source give for `CNc1ccc2nc(-c3ccc([18F])cc3)sc2c1` here?
**A.** 4.684

**Q.** And the SUV [12]?
**A.** 5.552

**Q.** And the SUV [13]?
**A.** 4.252

**Q.** And the SUV [14]?
**A.** 5.476

**Q.** And the SUV [15]?
**A.** 3.524

**Q.** What about the SUV [16] of the same compound?
**A.** 2.753

**Q.** And the SUV [17]?
**A.** 3.871

**Q.** Which results are given for `[11CH3]Nc1ccc(-c2nc3ccc(O)cc3s2)cc1` [PITTSBURGH COMPOUND B]?
**A.** SUV [18]: 1.421; SUV [19]: 1.209; SUV [20]: 1.502; SUV [21]: 1.453; SUV [22]: 1.364; SUV [23]: 2.11; SUV [24]: 1.229; SUV [25]: 1.195; SUV [26]: 0.731; SUV [27]: 0.447; SUV [28]: 2.16; SUV [29]: 2.062

**Q.** For `Nc1ccc2nc(-c3ccc([18F])cc3)sc2c1`, which SUV [30] is on record?
**A.** 3.56

**Q.** What about the SUV [31] of the same compound?
**A.** 4.79

**Q.** What about the SUV [32] of the same compound?
**A.** 3.04

**Q.** What about the SUV [33] of the same compound?
**A.** 3.51

**Q.** And the SUV [34]?
**A.** 5.18

**Q.** And the SUV [35]?
**A.** 5.43

**Q.** And the SUV [36]?
**A.** 0.41

**Q.** What about the SUV [37] of the same compound?
**A.** 5.31

**Q.** And the SUV [38]?
**A.** 3.59

**Q.** What about the SUV [39] of the same compound?
**A.** 4.7

**Q.** And the SUV [40]?
**A.** 4.38
